{"source": "ChEMBL document CHEMBL4229344", "about": "(Eur J Med Chem, 2018)", "key": {"[1]": {"test_system": "Epidermal growth factor receptor (Homo sapiens), P00533 [G719C]", "test": "Binding affinity to human partial length EGFR G719C mutant (R669 to V1011 residues) expressed in bacterial expression system assessed as residual binding level at 1 uM by Kinomescan method relative to control", "how_it_was_run": "(§1)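 Kinome-wide single-concentration binding screen (KINOMEscan) at 1 μM against a panel of 468 purified kinases and mutants. Read-out is relative binding of each kinase compared with control. Selectivity across the panel was summarised as an S(10) score.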"}, "[2]": {"biological_target": "Glycogen synthase kinase-3 beta (Homo sapiens) (UniProt P49841)", "test": "Binding affinity to wild-type human full length GSK3B (M1 to T433 residues) expressed in mammalian expression system assessed as residual binding level at 1 uM by Kinomescan method relative to control", "how_it_was_run": "(§2)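 KINOMEscan competition binding against 468 purified kinases/mutants, test compound at 1 µM; residual binding relative to control.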"}, "[3]": {"biological_target": "Serine/threonine-protein kinase WNK2 (Homo sapiens) (UniProt Q9Y3S1)", "sequence (Q9Y3S1 whole entry, the tested form may be a part)": "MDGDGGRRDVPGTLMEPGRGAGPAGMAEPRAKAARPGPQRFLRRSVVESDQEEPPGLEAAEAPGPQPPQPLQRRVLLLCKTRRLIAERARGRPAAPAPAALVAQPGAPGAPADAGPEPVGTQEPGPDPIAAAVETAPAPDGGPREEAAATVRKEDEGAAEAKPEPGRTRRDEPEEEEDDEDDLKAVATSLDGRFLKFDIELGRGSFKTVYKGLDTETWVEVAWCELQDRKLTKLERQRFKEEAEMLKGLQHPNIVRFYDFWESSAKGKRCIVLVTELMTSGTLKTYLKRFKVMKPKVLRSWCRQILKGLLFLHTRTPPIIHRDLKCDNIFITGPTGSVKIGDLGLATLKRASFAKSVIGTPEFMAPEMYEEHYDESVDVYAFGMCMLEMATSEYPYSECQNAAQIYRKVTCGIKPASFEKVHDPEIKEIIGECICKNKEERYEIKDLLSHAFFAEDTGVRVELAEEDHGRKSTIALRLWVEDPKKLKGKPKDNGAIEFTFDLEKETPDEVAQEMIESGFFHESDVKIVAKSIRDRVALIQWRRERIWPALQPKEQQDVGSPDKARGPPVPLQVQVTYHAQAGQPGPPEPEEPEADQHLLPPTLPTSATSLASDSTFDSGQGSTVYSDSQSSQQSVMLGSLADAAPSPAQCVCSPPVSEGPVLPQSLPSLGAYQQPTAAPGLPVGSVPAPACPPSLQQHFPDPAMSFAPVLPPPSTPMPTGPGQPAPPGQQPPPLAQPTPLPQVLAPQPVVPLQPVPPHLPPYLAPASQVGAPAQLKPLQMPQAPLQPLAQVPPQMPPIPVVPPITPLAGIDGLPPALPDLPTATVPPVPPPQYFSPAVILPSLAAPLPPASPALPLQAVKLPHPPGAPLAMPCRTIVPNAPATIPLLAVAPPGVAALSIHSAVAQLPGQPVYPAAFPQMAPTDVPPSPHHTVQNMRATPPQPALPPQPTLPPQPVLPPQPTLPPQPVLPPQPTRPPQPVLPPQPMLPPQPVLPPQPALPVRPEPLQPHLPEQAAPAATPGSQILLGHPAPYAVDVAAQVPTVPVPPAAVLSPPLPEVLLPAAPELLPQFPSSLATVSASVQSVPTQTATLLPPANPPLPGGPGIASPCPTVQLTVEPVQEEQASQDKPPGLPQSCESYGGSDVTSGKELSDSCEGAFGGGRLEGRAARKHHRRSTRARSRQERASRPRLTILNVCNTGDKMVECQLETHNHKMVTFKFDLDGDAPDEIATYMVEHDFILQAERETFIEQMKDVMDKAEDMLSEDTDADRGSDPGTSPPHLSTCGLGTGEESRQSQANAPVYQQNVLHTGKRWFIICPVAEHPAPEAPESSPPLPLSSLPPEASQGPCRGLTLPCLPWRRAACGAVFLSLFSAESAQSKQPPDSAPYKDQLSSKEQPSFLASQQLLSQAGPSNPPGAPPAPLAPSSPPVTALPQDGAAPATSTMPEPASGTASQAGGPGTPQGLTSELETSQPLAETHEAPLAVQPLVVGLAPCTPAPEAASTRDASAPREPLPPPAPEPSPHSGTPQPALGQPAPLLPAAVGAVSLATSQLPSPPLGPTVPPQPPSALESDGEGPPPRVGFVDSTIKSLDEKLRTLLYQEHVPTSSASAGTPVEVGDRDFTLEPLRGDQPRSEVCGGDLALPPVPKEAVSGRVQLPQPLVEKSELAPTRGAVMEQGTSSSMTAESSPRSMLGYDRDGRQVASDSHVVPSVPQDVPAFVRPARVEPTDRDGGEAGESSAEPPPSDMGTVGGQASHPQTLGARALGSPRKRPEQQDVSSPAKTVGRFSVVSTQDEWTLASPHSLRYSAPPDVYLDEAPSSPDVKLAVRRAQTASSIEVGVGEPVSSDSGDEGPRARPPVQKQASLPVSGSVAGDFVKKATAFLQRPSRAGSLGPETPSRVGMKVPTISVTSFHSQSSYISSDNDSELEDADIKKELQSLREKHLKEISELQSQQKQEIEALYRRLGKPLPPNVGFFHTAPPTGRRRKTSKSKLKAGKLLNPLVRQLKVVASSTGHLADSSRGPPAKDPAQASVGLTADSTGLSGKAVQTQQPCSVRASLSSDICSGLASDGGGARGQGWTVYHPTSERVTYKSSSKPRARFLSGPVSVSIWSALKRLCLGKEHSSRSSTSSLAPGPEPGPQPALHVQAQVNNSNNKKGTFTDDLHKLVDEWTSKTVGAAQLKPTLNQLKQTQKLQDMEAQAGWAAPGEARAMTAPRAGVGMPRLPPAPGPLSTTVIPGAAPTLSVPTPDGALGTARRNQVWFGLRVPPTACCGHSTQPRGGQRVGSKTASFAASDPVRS", "test": "Binding affinity to wild-type human partial length WNK2 (V47 to D482 residues) expressed in mammalian expression system assessed as residual binding level at 1 uM by Kinomescan method relative to control"}, "[4]": {"biological_target": "Vascular endothelial growth factor receptor 1 (Homo sapiens) (UniProt P17948)", "test": "Binding affinity to wild-type human partial length FLT1 (R781 to F1239 residues) expressed in bacterial expression system assessed as residual binding level at 1 uM by Kinomescan method relative to control", "how_it_was_run": "(§3)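 Kinome-wide competition binding screen against a panel of 468 purified kinases/mutants, with the test compound at a single concentration of 1 μM. Read-out is the relative binding activity of each kinase in the presence of compound.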"}, "[5]": {"biological_target": "Citron Rho-interacting kinase (Homo sapiens) (UniProt O14578)", "sequence (O14578 whole entry, the tested form may be a part)": "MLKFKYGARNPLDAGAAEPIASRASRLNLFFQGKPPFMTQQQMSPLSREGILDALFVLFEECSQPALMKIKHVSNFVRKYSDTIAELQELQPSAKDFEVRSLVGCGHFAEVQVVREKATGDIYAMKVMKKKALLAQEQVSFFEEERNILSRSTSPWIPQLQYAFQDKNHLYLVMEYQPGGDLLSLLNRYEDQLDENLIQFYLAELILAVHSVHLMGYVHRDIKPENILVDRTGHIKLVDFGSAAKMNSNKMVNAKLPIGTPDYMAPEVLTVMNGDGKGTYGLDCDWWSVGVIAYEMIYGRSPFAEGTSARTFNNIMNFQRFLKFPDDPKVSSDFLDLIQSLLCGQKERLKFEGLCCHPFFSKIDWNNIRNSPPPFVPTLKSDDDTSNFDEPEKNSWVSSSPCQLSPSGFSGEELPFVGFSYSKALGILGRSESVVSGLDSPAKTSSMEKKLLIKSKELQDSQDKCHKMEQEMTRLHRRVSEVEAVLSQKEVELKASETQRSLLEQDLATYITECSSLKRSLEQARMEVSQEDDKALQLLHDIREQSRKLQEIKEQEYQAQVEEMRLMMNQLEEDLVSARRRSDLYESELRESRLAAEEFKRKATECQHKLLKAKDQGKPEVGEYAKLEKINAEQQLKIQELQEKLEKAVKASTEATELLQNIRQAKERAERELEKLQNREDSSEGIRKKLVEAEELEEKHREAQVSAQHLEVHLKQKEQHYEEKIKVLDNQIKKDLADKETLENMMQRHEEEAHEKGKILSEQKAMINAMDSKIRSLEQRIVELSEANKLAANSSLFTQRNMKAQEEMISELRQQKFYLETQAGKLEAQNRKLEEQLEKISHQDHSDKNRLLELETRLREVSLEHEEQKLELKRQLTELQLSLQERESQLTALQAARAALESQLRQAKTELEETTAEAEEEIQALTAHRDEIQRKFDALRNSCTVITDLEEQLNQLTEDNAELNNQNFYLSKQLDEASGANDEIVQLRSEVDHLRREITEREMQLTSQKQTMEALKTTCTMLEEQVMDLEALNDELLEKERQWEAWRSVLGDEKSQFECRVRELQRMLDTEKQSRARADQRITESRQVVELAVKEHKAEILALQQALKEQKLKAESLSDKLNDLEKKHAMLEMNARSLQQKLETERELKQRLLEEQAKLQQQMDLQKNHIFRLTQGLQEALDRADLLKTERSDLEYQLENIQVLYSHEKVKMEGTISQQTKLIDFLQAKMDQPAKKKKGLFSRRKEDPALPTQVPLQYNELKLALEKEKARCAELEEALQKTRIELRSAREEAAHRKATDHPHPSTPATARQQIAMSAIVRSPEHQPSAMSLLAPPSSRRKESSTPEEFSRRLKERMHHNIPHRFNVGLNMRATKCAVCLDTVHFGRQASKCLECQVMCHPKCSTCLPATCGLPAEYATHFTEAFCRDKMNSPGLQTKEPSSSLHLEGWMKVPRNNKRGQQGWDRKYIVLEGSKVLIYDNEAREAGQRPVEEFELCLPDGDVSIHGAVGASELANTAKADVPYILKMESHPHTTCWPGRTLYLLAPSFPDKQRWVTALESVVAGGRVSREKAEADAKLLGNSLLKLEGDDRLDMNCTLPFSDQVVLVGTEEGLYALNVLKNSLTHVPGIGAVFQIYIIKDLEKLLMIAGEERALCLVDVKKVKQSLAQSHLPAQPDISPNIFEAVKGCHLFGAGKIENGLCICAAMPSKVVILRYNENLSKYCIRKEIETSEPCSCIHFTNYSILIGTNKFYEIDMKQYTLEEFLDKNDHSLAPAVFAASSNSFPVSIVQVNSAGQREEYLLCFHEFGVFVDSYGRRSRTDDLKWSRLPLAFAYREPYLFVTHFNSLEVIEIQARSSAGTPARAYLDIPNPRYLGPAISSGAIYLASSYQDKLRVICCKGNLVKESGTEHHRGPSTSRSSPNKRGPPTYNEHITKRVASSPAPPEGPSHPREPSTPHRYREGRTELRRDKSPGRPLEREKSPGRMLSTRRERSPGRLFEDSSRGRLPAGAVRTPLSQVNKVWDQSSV", "test": "Binding affinity to wild-type human partial length CIT (M68 to E432 residues) expressed in bacterial expression system assessed as residual binding level at 1 uM by Kinomescan method relative to control", "how_it_was_run": "as §3"}, "[6]": {"biological_target": "Serine/threonine-protein kinase 32C (Homo sapiens) (UniProt Q86UX6)", "test": "Binding affinity to wild-type human partial length YANK3 (M68 to G486 residues) expressed in bacterial expression system assessed as residual binding level at 1 uM by Kinomescan method relative to control"}, "[7]": {"biological_target": "Calcium/calmodulin-dependent protein kinase type II subunit alpha (Homo sapiens) (UniProt Q9UQM7)", "sequence (Q9UQM7 whole entry, the tested form may be a part)": "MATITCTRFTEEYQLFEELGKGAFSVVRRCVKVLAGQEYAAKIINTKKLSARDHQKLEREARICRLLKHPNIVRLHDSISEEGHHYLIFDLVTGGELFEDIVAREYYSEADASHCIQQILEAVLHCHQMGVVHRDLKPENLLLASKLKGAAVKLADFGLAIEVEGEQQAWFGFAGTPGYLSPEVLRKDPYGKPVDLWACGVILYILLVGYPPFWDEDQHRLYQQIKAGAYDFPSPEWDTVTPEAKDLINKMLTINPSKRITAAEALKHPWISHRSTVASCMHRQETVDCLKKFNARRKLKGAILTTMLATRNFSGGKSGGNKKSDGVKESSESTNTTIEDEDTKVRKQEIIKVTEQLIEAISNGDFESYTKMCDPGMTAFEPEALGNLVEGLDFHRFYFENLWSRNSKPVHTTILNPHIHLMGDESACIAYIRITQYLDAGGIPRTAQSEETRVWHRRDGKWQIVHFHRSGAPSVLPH", "test": "Binding affinity to wild-type human partial length CAMK2A (M1 to K328 residues) expressed in bacterial expression system assessed as residual binding level at 1 uM by Kinomescan method relative to control", "how_it_was_run": "as §3"}, "[8]": {"biological_target": "Cyclin-dependent kinase-like 5 (Homo sapiens) (UniProt O76039)", "test": "Binding affinity to wild-type human partial length CDKL5 (M1 to S337 residues) expressed in mammalian expression system assessed as residual binding level at 1 uM by Kinomescan method relative to control"}, "[9]": {"biological_target": "Ephrin type-A receptor 7 (Homo sapiens) (UniProt Q15375)", "test": "Binding affinity to wild-type human partial length EPHA7 (Y608 to S912 residues) expressed in bacterial expression system assessed as residual binding level at 1 uM by Kinomescan method relative to control"}, "[10]": {"biological_target": "Cyclin-dependent kinase-like 3 (Homo sapiens) (UniProt Q8IVW4)", "test": "Binding affinity to wild-type human partial length CDKL3 (M1 to D327 residues) expressed in bacterial expression system assessed as residual binding level at 1 uM by Kinomescan method relative to control", "how_it_was_run": "as §3"}, "[11]": {"biological_target": "Tyrosine-protein kinase Srms (Homo sapiens) (UniProt Q9H3Y6)", "test": "Binding affinity to wild-type human partial length SRMS (L208 to P488 residues) expressed in mammalian expression system assessed as residual binding level at 1 uM by Kinomescan method relative to control"}, "[12]": {"test_system": "Hepatocyte growth factor receptor (Homo sapiens), P08581 [M1250T]", "test": "Binding affinity to human partial length MET M1250T mutant (D1010 to S1367 residues) expressed in bacterial expression system assessed as residual binding level at 1 uM by Kinomescan method relative to control", "how_it_was_run": "as §1"}, "[13]": {"biological_target": "Mitogen-activated protein kinase 9 (Homo sapiens) (UniProt P45984)", "test": "Binding affinity to wild-type human full length JNK2 (M1 to Q382 residues) expressed in mammalian expression system assessed as residual binding level at 1 uM by Kinomescan method relative to control", "how_it_was_run": "as §2"}, "[14]": {"biological_target": "Atypical kinase COQ8A, mitochondrial (Homo sapiens) (UniProt Q8NI60)", "test": "Binding affinity to wild-type human full length ADCK3 (M280 to Q647 residues) expressed in bacterial expression system assessed as residual binding level at 1 uM by Kinomescan method relative to control", "how_it_was_run": "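Single-concentration (1 μM) competition-binding screen run by KINOMEscan against a panel of 468 purified kinases and mutants. The read-out is the relative binding activity of the test compound to each kinase.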"}, "[15]": {"biological_target": "Phosphatidylinositol 3-kinase catalytic subunit type 3 (Homo sapiens) (UniProt Q8NEB9)", "test": "Binding affinity to wild-type human partial length VPS34 (S282 to H879 residues) expressed in mammalian expression system assessed as residual binding level at 1 uM by Kinomescan method relative to control"}, "[16]": {"biological_target": "Mitogen-activated protein kinase 11 (Homo sapiens) (UniProt Q15759)", "test": "Binding affinity to wild-type human full length p38-beta (M1 to Q364 residues) expressed in bacterial expression system assessed as residual binding level at 1 uM by Kinomescan method relative to control", "how_it_was_run": "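Single-concentration KINOMEscan (DiscoverX) binding screen at 1 μM against a panel of 468 purified kinases and mutants. The read-out is binding relative to control.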"}, "[17]": {"biological_target": "Platelet-derived growth factor receptor alpha (Homo sapiens, UniProt P16234)", "test": "Binding affinity to wild-type human partial length PDGFRalpha (V575 to D1002 residues) expressed in mammalian expression system assessed as residual binding level at 1 uM by Kinomescan method relative to control", "how_it_was_run": "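KINOMEscan competition binding against a panel of 468 purified kinases/mutants, compound tested at 1 μM; readout is relative binding activity versus control.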"}, "NCI-H1703": {"test_system": "NCI-H1703", "test": "Cell cycle arrest in human NCI-H1703 cells assessed as accumulation at G0/G1 phase at 0.3 to 10 uM after 72 hrs in presence of PDGF-AA by propidium iodide/RNase staining-based flow cytometric analysis", "format": "functional", "how_it_was_run": "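Cells treated with compound or DMSO for the stated periods, fixed overnight in 70% cold ethanol at −20 °C, stained with PI/RNase buffer, then analysed by flow cytometry for cell-cycle distribution. For NCI-H1703 stimulation, PDGF AA was used at 100 ng/mL.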"}, "[18]": {"test_system": "Mast/stem cell growth factor receptor Kit (Homo sapiens), P10721 [V559D,V654A]", "test": "Binding affinity to human partial length KIT V559D/V654A double mutant (Y545 to D952 residues) expressed in bacterial expression system assessed as residual binding level at 1 uM by Kinomescan method relative to control", "how_it_was_run": "as §1"}, "[19]": {"biological_target": "Insulin receptor (Homo sapiens) (UniProt P06213)", "test": "Binding affinity to wild-type human partial length INSR (P997 to E1318 residues) expressed in mammalian expression system assessed as residual binding level at 1 uM by Kinomescan method relative to control"}}, "note": "Calls of active or inactive are those of the source. The rule behind the calls is not given here.", "data": [{"smiles": "Cc1ccc(NC(=O)c2ccc(CN(CCN(C)C)C(=O)c3cccnc3)cc2)cc1Nc1nccc(-c2cccnc2)n1", "values": [{"measurement": "Activity", "setting": "[1]", "result": 88, "unit": "%"}, {"measurement": "Activity", "setting": "[2]", "result": 87, "unit": "%"}, {"measurement": "Activity", "setting": "[3]", "result": 100, "unit": "%"}, {"measurement": "Activity", "setting": "[4]", "result": 75, "unit": "%"}, {"measurement": "Activity", "setting": "[5]", "result": 89, "unit": "%"}, {"measurement": "Activity", "setting": "[6]", "result": 96, "unit": "%"}, {"measurement": "Activity", "setting": "[7]", "result": 89, "unit": "%"}, {"measurement": "Activity", "setting": "[8]", "result": 100, "unit": "%"}, {"measurement": "Activity", "setting": "[9]", "result": 100, "unit": "%"}, {"measurement": "Activity", "setting": "[10]", "result": 91, "unit": "%"}, {"measurement": "Activity", "setting": "[11]", "result": 97, "unit": "%"}, {"measurement": "Activity", "setting": "[12]", "result": 86, "unit": "%"}, {"measurement": "Activity", "setting": "[13]", "result": 91, "unit": "%"}, {"measurement": "Activity", "setting": "[14]", "result": 100, "unit": "%"}, {"measurement": "Activity", "setting": "[15]", "result": 100, "unit": "%"}, {"measurement": "Activity", "setting": "[16]", "result": 100, "unit": "%"}, {"measurement": "Activity", "setting": "[17]", "result": 6.8, "unit": "%"}, {"measurement": "Activity", "setting": "NCI-H1703", "result": "Active"}, {"measurement": "Activity", "setting": "[18]", "result": 25, "unit": "%"}, {"measurement": "Activity", "setting": "[19]", "result": 100, "unit": "%"}]}]}
